Compound activity from PubChem BioAssay.
Shown are actives, neighbours in structure and some others; about 1.3% of the full set was active somewhere.
CSN inh – blocks human CSN-mediated cullin deneddylation. Purified CSN, SCF-Nedd8-OG deneddylation, fluorescence polarization. inhibition, % at 12.5 µM. 360,000 tested, 0.38% active;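 active = pattern-corrected inhibition above about 35%, with an unprinted fluorescence ratio check between 0.5 and 1.5, limit read from the data, passing the limit was not always enough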
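Detection – fluorescence polarization · System – HEK293T-derived human Csn5 enzyme · Controls – substrate-only high control, full reaction low control · Timing – 90 min, room temperature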
aDG glyco act – alpha-DG glycosylation activation; Pro5-aDG cells, alpha-DG glycosylation AlphaScreen (IIH6); 0% Pro5, 100% B10-LARGE cell signal; activation, % at 10 µM; 360,000 tested, 0.22% active;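 active = activation of at least 8% versus controls, or a plate z-score of at least 8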;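 also: Pro5 are CHO cells carrying HIG-tagged alpha-DG that lacks glycosylation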
Xi reactivation – X-chromosome reactivation activator. XiGFP mouse fibroblasts, % GFP-positive cells imaging, 3 d; cells co-treated with 5-aza-dC sensitizer; scaled so ellipticine positive control = 100%. activation, % at 7.58 µM. 360,000 tested, 0.055% active. AID 743238;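 active = mean normalized replicate activation at least 10% and every replicate at or above 10%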
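Material: SV40-immortalized XiGFP fibroblast cells, line 68-5-11 | Buffer or medium: DMEM containing 5-aza-dC | Dosing: One concentration, pinned | Times: 3 d treatment, 15 min room-temperature fixation | Controls: Ellipticine 6 µM positive control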
HNF4A DNA FP – change in binding of human HNF4 alpha to DNA; AID 1224865; activity change, % at 10 µM; P41235; 360,000 tested, 0.3% active; HNF4a-FITC DNA binding, fluorescence polarization, 1 h; in the data active = activity change above about 30%, passing the limit was not always enough
Target sequence (P41235 whole entry, looked up): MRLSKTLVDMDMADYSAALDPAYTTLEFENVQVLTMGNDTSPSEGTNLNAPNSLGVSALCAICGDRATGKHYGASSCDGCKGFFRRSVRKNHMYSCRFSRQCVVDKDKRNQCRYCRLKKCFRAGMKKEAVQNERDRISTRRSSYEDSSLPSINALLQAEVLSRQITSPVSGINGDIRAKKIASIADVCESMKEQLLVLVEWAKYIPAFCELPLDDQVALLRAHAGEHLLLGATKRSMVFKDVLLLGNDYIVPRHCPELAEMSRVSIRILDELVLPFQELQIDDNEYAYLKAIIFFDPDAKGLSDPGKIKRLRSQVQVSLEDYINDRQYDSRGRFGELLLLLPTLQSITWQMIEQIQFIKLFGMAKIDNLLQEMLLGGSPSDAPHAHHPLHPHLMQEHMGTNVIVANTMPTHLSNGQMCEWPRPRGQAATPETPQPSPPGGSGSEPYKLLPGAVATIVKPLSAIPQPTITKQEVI
Rpn11 inh – inhibitors of human proteasome Rpn11. O00487. human 26S proteasome, Ub4-pepOG fluorescence polarization; 20S core pre-blocked with epoxomicin. inhibition, % at 20 µM. 360,000 tested, 0.59% active;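 active = inhibition at 20 µM, scaled to each plate's controls, above about 33%, limit read from the data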
TPT1 inh – blocks Candida albicans tRNA 2'-phosphotransferase; recombinant caTPT1, FP RNA substrate dephosphorylation; inhibition, % at 5 µM; 300,000 tested, 0.81% active;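 active = inhibition above the mean of all tested compounds plus 3 SD, set per screening campaign, cut at about 24% in these data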
TPT1 inh confirm – confirmation of Candida albicans TPT1 inhibitors; shares compounds with TPT1 inh; recombinant caTPT1, fluorescence polarization, RNase T1 coupled; inhibition, % at 5 µM; 2,400 tested, 74% active; AID 2149;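 active = inhibition above the primary screen limit, the mean inhibition of all tested compounds plus 3 SD, cut at about 25% in these data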
RNase T1 inh – blocks Aspergillus oryzae RNase T1, a TPT1 counter-screen. shares compounds with TPT1 inh. inhibition, % at 5 µM. 2,400 tested, 83% active. RNase T1 cleavage, fluorescence polarization, 1536-well. AID 2153;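 active = inhibition above the solvent-only control well mean plus 3 SD, limit set per screening run, cut at about 23% in these data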;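 also: inhibitors block cleavage so intact labeled substrate keeps polarization high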
Numbers stand for hits; i = inactive; nt = not tested or not shown.

SMILES | CSN inh | aDG glyco act | Xi reactivation | HNF4A DNA FP | Rpn11 inh | TPT1 inh | TPT1 inh confirm | RNase T1 inh
O=C(CSc1nc2ccccc2c(=O)[nH]1)Nc1ccc(C(=O)O)cc1 | i | i | i | i | i | i | nt | nt
CC[n+]1c(/C=C/N(C)c2ccccc2)oc2ccccc21 | i | i | i | i | nt | 36 | 49 | 61
CO[C@@H]1CN(C)C(=O)c2ccc(NC(=O)Nc3ccccc3F)cc2OC[C@H](C)N(C(C)=O)C[C@H]1C | nt | nt | i | nt | nt | nt | nt | nt
O=C(CC(C(=O)O)c1ccccc1)Nc1cccc2ccccc12 (stereo unspecified) | i | i | i | i | i | 30 | i | i
O=C(O)CNC(=O)CC1S/C(=N/N=C2/NC(=O)CS2)NC1=O (stereo unspecified) | i | i | i | i | i | 26 | 33 | 46
Cc1ccc2nc(Nc3nc(-c4ccccc4)cc(=O)[nH]3)nc(C)c2c1 | i | i | nt | i | i | i | nt | nt
Cc1cc(/C=N/Nc2ccc([N+](=O)[O-])cn2)c(C)n1-c1ccccc1 | i | i | nt | i | i | 31 | 35 | 47
Fc1ccc(C2=NN(c3ccccc3)C(c3ccco3)C2)cc1 (stereo unspecified) | i | i | i | i | i | i | nt | nt
CCC1CCCCN1CCCNC(=O)CNC(=O)c1nn(-c2ccc(OC)cc2)c(=O)c2ccccc12 (stereo unspecified) | i | i | i | i | i | i | nt | nt
Cc1cc(N2CCN(C(c3ccccc3)c3ccccc3)CC2)n2ncnc2n1 | i | i | nt | i | i | i | nt | nt
COc1cccc(/C=C2/CN(C)CC3=C2OC(N)=C(C#N)C3c2cccc(OC)c2)c1 (stereo unspecified) | i | i | nt | i | i | 40 | 25 | 34
COCCNC(=O)Nc1ccc2nc(-c3cccs3)c(-c3cccs3)nc2c1 | i | i | nt | i | i | i | nt | nt
CCOc1ccc(NC(=O)c2ccc(NC(=O)CSc3nc4ccccc4c(=O)[nH]3)cc2)cc1 | i | i | i | i | i | 53 | i | i
CCn1c2ccccc2c2cc(NC(=O)c3ccc(=O)oc3)ccc21 | i | i | i | i | i | 63 | 34 | 37
Cc1ccc(CNC(=O)C2CC(=O)N(c3ccc(OCC(=O)N4CCCC4)cc3)C2)cc1 (stereo unspecified) | i | i | nt | i | i | 31 | i | i
c1ccc(OCc2nc(-c3cccs3)no2)cc1 | i | i | nt | i | i | i | nt | nt
COc1ccc(NS(=O)(=O)c2cc([N+](=O)[O-])ccc2N/N=C\c2c(C)[nH]c3ccccc23)cc1 | i | i | nt | 64.5 | nt | 71.6 | 74.5 | 85.7
CCOCCCNc1nc2c(C)cccn2c(=O)c1/C=C1\SC(=S)N(C(C)CC)C1=O (stereo unspecified) | i | i | i | i | nt | 135 | 157 | 145
CCCN1C=CC(=C/C=C(\C#N)C(=O)OCC)C=C1 | nt | nt | nt | nt | nt | 181 | 190 | 177
CCN(CC)Cc1c(O)ccc2c1O/C(=C\C=C\c1ccccc1)C2=O | i | i | i | i | nt | i | nt | nt
COc1cc2nc(CN3CCN(S(=O)(=O)c4ccccc4C(F)(F)F)CC3)[nH]c(=O)c2cc1OC | i | i | i | i | i | nt | nt | nt
O=C(CSc1nnc(-c2ccccc2O)n1Cc1ccccc1)NNC(=O)c1ccccc1O | i | i | i | i | i | i | nt | nt
O=C1c2ccccc2S(=O)(=O)c2cc(C(=O)N3CCN(c4ccccc4)CC3)ccc21 | i | i | i | i | i | i | nt | nt
COC(=O)c1c(-c2ccc3ccccc3c2)csc1NC(=O)Cc1ccc(OC)c(OC)c1 | i | i | nt | i | nt | 38.8 | 63.4 | 69.8
O=C(C[C@H]1CC[C@H]2NC[C@@H](O)COC[C@@H]2O1)Nc1ccccc1 | nt | nt | i | nt | nt | nt | nt | nt
COc1ccc2c3c(n(C)c2c1)[C@H](CO)N(C(C)=O)CC31CN(C(=O)Nc2ccc(F)cc2)C1 | nt | nt | i | nt | nt | nt | nt | nt
